Compound activity (PubChem BioAssay)
DNMT1 inh: inhibitors of human DNMT1; inhibition (reported as % activation of signal), % at 10 µM; 360,000 tested, 0.83% active; P26358; DNMT1 molecular beacon, Hinp1I cleavage, fluorescence; in the data active = inhibition above about 50%
Target sequence (P26358 504-1616 limits assumed): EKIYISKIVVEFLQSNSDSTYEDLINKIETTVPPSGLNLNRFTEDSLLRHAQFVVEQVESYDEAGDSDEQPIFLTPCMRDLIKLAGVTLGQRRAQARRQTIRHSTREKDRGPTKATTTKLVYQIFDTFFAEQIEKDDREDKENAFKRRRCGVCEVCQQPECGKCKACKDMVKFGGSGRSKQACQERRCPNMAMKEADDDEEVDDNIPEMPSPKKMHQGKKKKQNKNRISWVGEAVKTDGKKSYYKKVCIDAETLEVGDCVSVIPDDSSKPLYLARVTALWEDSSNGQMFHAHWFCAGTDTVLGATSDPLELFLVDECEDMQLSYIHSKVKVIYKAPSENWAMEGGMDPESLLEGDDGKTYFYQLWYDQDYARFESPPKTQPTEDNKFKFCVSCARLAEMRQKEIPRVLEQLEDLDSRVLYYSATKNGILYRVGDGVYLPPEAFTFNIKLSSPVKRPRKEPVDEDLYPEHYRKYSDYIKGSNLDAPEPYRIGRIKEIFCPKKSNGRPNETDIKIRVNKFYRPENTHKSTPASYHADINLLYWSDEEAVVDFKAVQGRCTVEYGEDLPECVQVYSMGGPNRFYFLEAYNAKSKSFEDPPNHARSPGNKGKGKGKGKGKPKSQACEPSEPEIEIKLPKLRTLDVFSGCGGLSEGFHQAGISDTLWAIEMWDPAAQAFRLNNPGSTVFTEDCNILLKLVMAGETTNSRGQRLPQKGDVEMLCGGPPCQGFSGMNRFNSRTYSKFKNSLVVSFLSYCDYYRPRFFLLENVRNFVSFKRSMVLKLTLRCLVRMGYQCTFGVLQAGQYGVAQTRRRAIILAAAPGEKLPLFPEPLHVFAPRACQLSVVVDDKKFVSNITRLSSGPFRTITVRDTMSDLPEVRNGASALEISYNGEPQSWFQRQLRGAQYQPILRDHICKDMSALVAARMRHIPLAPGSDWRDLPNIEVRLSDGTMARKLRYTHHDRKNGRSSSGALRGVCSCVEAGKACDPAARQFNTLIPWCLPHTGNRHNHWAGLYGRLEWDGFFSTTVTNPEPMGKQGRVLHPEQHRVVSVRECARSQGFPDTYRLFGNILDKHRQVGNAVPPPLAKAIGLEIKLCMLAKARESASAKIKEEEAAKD
SUMO1-SIM PPI: SUMO1-SIM interaction modulation | P63165 | SUMO1 binding to a labelled peptide, TR-FRET, 1 h | inhibition, % at 20 µM | 360,000 tested, 0.33% active; in the data active = inhibition above about 37%
STEP inh: inhibitors of human striatal-enriched phosphatase STEP. P54829. recombinant STEP, OMFP fluorogenic substrate, fluorescence. inhibition, % at 20 µM. 360,000 tested, 0.25% active. AID 588621;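 active = inhibition at 20 µM, scaled per plate between control wells, above about 37%, limit read from the data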
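System: STEP phosphatase, cell-free reaction; Buffer or medium: Bis-Tris pH 6.0 buffer with DTT, detergent; Incubation: 20 min at room temperature, dark; Measured by: fluorescence, 480/540 nm.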
NadD block: inhibitors of Staphylococcus aureus NadD. purified NadD enzyme, colorimetric absorbance read-out. inhibition, % at 20 µM. 360,000 tested, 0.78% active. AID 602399; in the data active = inhibition above about 26%
LMPTP block: LMPTP (human) inhibition | 360,000 tested, 0.22% active | recombinant LMPTP-A, OMFP fluorogenic substrate, fluorescence intensity | inhibition, % at 20 µM | P24666;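 active = compounds that cut the enzyme signal by at least half of the control window in the single-dose screen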
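Assay system: LMPTP-A, protein tyrosine phosphatase of low molecular weight / Medium: pH 6.0 Bis-Tris buffer with DTT and Triton X-100 / Schedule: 50 min enzyme reaction at room temperature, protected from light / Measured by: endpoint fluorescence intensity from OMFP dephosphorylation / Read-out basis: % inhibition relative to no-enzyme and uninhibited control wells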
Scp1 inh: inhibitors of human Scp-1 phosphatase; Q9GZU7; Recombinant Scp1, phosphopeptide, malachite green phosphate absorbance; 340,000 tested, 0.88% active; inhibition, % at 20 µM;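 active = inhibition above about 50% at 20 µM, limit read from the data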
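Test system: SCP-1 phosphatase catalytic domain, residues 76-261 | Compound dosing: One concentration, 20 µM, with 1.0% DMSO | Schedule: 45 min room-temperature reaction, 5 min colour, 30 min stabiliser | Detection: Absorbance at 630 nm | Read-out basis: % inhibition of SCP-1 phosphate liberation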
STEP inh conf: confirmation of human STEP phosphatase inhibitors. recombinant STEP, OMFP fluorogenic substrate, fluorescence. shares compounds with STEP inh. 520 tested, 32% active. inhibition, % at 20 µM; call rule not given here
NadD inh conf: NadD (S. aureus) inhibition, single concentration confirmation. purified S. aureus NadD, colorimetric enzyme assay. shares compounds with NadD block. inhibition, % at 20 µM. 2,000 tested, 13% active; in the data active = inhibition mostly above about 42%, no sharp cut-off; inactive = mostly below about 42%
Numbers stand for hits; . = inactive; / = no result given. Compounds with a hit are over-represented: about 2.4% of the library has one in this group of screens.

SMILES | DNMT1 inh | SUMO1-SIM PPI | STEP inh | NadD block | LMPTP block | Scp1 inh | STEP inh conf | NadD inh conf
O=C(O)CCSc1nc(C(F)(F)F)cc(=O)n1-c1ccccc1 | . | . | . | . | . | . | / | /
O=c1cc(O)c2sc(Nc3ccc(Cl)c(F)c3)nc2[nH]1 | . | . | . | 38 | . | . | / | .
N#Cc1cc2cc3c(cc2nc1Cl)OCCO3 | . | . | 49 | . | . | / | . | /
CCN(C(=O)COC(=O)/C=C/c1ccc(F)cc1)C1CCCCC1 | . | . | . | . | . | . | / | /
O=C(CSc1nnc(SCc2ccccc2Cl)s1)N/N=C/c1c[nH]c2ccccc12 | . | . | . | . | . | . | / | /
COc1ccc(C[C@H]2CN3C(=NC[C@H]3Cc3ccccc3)N2CCNC(=O)CCC2CCCCC2)cc1 | . | . | . | . | . | . | / | /
Cc1cc(C)n(C(=O)COc2ccccc2C)n1 | . | . | . | . | . | . | / | /
NC(=O)[C@H](Cc1cc2ccccc2s1)NC(=O)[C@@H]1CC2(CC(c3cccc(NC(=O)[C@@H]4CCC(=O)N4)c3)=NO2)CN1C(=O)/C=C/c1c(F)cccc1Cl (stereo partly specified) | . | . | . | 34 | . | . | / | .
O=C(O)c1cccc(NC(=S)NC(=O)c2ccc(-c3ccc(Cl)cc3)o2)c1 | . | . | . | 37.5 | . | . | / | .
COc1cc2c(cc1NC(=O)Nc1ccc(C)cc1)oc1ccccc12 | . | . | . | . | . | . | / | /
Clc1ccc(C2Nc3cccc4cccc(c34)N2)c(Cl)c1 | . | . | . | . | . | . | / | /
O=C1c2ccccc2-c2c1c1ccccc1c(=O)n2CCO | . | . | . | . | . | . | / | /
Cc1nc(NC(N)=S)sc1C(=O)Nc1ccccc1 | . | . | 50.1 | . | . | . | . | /
CCOc1ccc(CCNC(=O)CS(=O)(=O)Cc2nc(-c3ccc(OC)cc3)oc2C)cc1 | . | . | 44.0 | . | . | . | 19.5 | /
CN1CCc2c(sc(/N=C/c3c[nH]c4ccccc34)c2C(N)=O)C1 | . | 92 | 51 | 51 | 67 | . | . | .
O=C(O)c1cccc(NC(=S)NC(NC(=O)c2ccccc2[N+](=O)[O-])C(Cl)(Cl)Cl)c1 (stereo unspecified) | . | . | . | . | . | . | / | /
CCN(CCO)Cc1csc2c(Br)cccc12 | . | . | . | . | . | . | / | /
Cc1cc(C)cc(N2CC(C)(C)C2=O)c1 | . | . | . | . | . | . | / | /
COc1cccc(-c2cc(C(=O)Nc3nc4ccccc4s3)c3ccccc3n2)c1 | . | . | 71 | 36 | . | . | 41 | .
COc1ccccc1NS(=O)(=O)c1cc(NC(=O)Nc2cccc(C)c2)ccc1N1CCCCC1 | . | . | . | 30 | . | . | / | .
O=C(NCc1ccco1)C1CCN(C(=O)c2ccc(Cl)cc2Cl)CC1 | . | . | 56.1 | . | . | . | . | /
O=C(O)c1cccc(NC(=S)NC(NC(=O)c2cccc([N+](=O)[O-])c2)C(Cl)(Cl)Cl)c1 (stereo unspecified) | . | 98 | 63 | 64 | . | . | . | .
O=C(N/N=C/c1ccoc1)c1cccc([N+](=O)[O-])c1 | . | . | . | . | . | . | / | /
Cc1ccc(C(=O)c2oc3ccccc3c2NC(=O)c2cc(-c3ccccc3O)n[nH]2)cc1 | . | . | . | 34 | . | . | / | .
Cc1ccc(NC(=O)CCn2c(=S)oc3ccccc32)cc1F | . | . | 48 | . | . | . | 38 | /
SMILES | DNMT1 inh | SUMO1-SIM PPI | STEP inh | NadD block | LMPTP block | Scp1 inh | STEP inh conf | NadD inh conf
Cc1ccc(C)c(N(CC(=O)NC2CCCC2)C(=O)c2cc3cc4cccc(C)c4nc3s2)c1 | . | . | . | 32 | . | . | / | .
COc1cccc(N2[C@@H](CC(C)=O)c3ccccc3S2(=O)=O)c1 | . | . | . | . | . | . | / | /
Cc1ccc(S(=O)(=O)c2nnn3c2nc(N2CCOCC2)c2ccccc23)cc1C | . | . | . | . | . | . | / | /
C/C=C/COC(=O)c1[nH]c2c(c1C)C(=O)CC(c1ccc(N(C)C)cc1)C2 (stereo unspecified) | . | . | . | . | . | . | / | /
CCc1ccc2c(CN3CCc4ccccc43)cc(=O)oc2c1 | . | . | . | . | . | . | / | /
COc1ccc(OC)c(C(=O)c2ccccn2)c1 | . | . | 94.7 | . | . | . | . | /
COc1ccc2c(c1)CC/C(=C/c1ccccn1)C2=O | . | . | . | . | . | . | / | /
Cc1cc(NC(=O)CSc2nc3[nH]c(=O)cc(O)c3s2)ccc1Br | . | . | . | . | . | . | / | /
CC1=C(O)C(=O)C(C2=C(O)C(=O)C(C)=C(O)C2=O)=C(O)C1=O | . | . | 65.1 | . | . | . | 21.2 | /
NC(=O)CC(NC(=O)Cc1cccc2ccccc12)c1ccc(NC2CCCC2)c([N+](=O)[O-])c1 (stereo unspecified) | . | . | . | . | . | . | / | /
CCC(C)(C(=O)NC1CCCC1)N(Cc1cccs1)C(=O)Cc1cccs1 (stereo unspecified) | . | . | 89.7 | . | . | . | . | /
Cc1ccc(C(=O)N2CCN3C(=O)c4ccccc4C23c2ccc(Cl)cc2)cc1 (stereo unspecified) | . | . | . | . | . | . | / | /
COc1cc(Br)cc(/C=C/c2ccc3cccc(O)c3n2)c1O | . | . | . | 34 | . | . | / | .
CCOC(=O)c1c(C)[nH]c(C(=O)N/N=C\c2ccccc2O)c1C | . | . | . | . | . | . | / | /
Cc1ccc(C2C(C=Nc3c(C)n(C)n(-c4ccccc4)c3=O)=C(c3ccccc3)Oc3ccccc32)cc1 (stereo unspecified) | . | . | . | 38 | . | . | / | .
Cc1ccc(C)c2nc(N3CCCC3)c(C#N)cc12 | . | . | . | 32 | . | . | / | .
c1ccc(OCCNc2nc(NCC3CC3)nc3cc(-c4ccccc4)sc23)cc1 | . | . | 43 | 33 | . | / | . | .
Cc1ccc2sc(N(CCCN(C)C)C(=O)c3ccc(S(=O)(=O)N4CCOCC4)cc3)nc2c1C | . | . | . | . | . | . | / | /
CCn1cc([N+](=O)[O-])c(C(=O)N2N=C(c3ccc(Cl)c(Cl)c3)CC2c2ccccc2O)n1 (stereo unspecified) | . | . | . | . | . | . | / | /
